Test results: ChEMBL document CHEMBL3286242, “Design, synthesis and biological evaluation of arylcinnamide hybrid derivatives as novel anticancer agents” (Eur J Med Chem, 2014)
The source made the active and inactive calls. No cut-off for these calls is given here.

Columns and labels:
L1210 = experiment: Cytotoxicity against mouse L1210 cells; format: functional, cell-based
HeLa [1] = experiment: Cytotoxicity against human HeLa cells assessed as growth inhibition after 72 hrs by MTT assay; format: functional, cell-based
HT-29 = experiment: Cytotoxicity against human HT-29 cells assessed as growth inhibition after 72 hrs by MTT assay; format: functional, cell-based; details: HT-29, 72 h
LoVo [2] = experiment: Cytotoxicity against human LoVo cells assessed as growth inhibition after 72 hrs by MTT assay; format: functional, cell-based
CCRF-CEM [3] = experiment: Cytotoxicity against human CEM cells assessed as growth inhibition after 72 hrs by MTT assay; format: functional, cell-based
Jurkat = experiment: Cytotoxicity against human Jurkat cells assessed as growth inhibition after 72 hrs by MTT assay; format: functional, cell-based
[4] = Cytotoxicity against human SEM cells assessed as growth inhibition after 72 hrs by MTT assay; format: functional, cell-based
MCF7 = experiment: Cytotoxicity against human MCF7 cells assessed as growth inhibition after 72 hrs by MTT assay; format: functional, cell-based; details: MCF7, 72 h
PBMC [5] = experiment: Cytotoxicity against human resting PBMC assessed as growth inhibition after 72 hrs by MTT assay; format: cell-based
Outline: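 Healthy-donor PBMC from Lymphoprep gradient, rested overnight in RPMI-1640/10% FBS; non-adherent cells at 5 × 10^5 cells/mL without PHA, treated 72 h with varying concentrations; viability by MTT; IC50 mean ± SEM, three separate experiments.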

PBMC [6] = experiment: Cytotoxicity against human PHA-stimulated PBMC assessed as growth inhibition after 72 hrs by MTT assay; format: functional, cell-based
[7] = Selectivity ratio of IC50 for human resting PBMC to IC50 for human Jurkat cells; format: ADME, cell-based; details: resting PBMC versus Jurkat cells, read-out: Ratio IC50
[8] = Selectivity ratio of IC50 for human resting PBMC to IC50 for human CEM cells; format: ADME, cell-based, CCRF-CEM; details: resting PBMC versus CEM cells, read-out: Ratio IC50
[9] = Cytotoxicity against human LoVo/DX cells assessed as growth inhibition after 72 hrs by MTT assay; format: functional, cell-based
[10] = Cytotoxicity against human CEM/VBL100 cells assessed as growth inhibition after 72 hrs by MTT assay; format: functional, cell-based; details: CEM/VBL100, 72 h
LoVo [11] = experiment: Resistance ratio of IC50 for human LoVo/DX cells to IC50 for human LoVo cells; format: functional
Outline: (§1)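 Ratio of IC50 in resistant line to IC50 in parental line (CEMVbl-100/CEM; LoVoDoxo/LoVo), each IC50 from 72 h MTT dose–response curves, ≥3 independent experiments.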

CCRF-CEM [12] = experiment: Resistance ratio of IC50 for human CEM/VBL100 cells to IC50 for human CEM cells; format: functional; outline: as §1
Tubulin (Bos taurus) = Tubulin (Bos taurus) (UniProt Q6B856+Q862L2+Q862F3); experiment: Inhibition of bovine brain tubulin polymerization at 20 uM by turbidimetry
Outline: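 Purified bovine brain tubulin (10 μM) preincubated with compound in glutamate buffer at 30 °C, cooled to 0 °C, GTP added, then warmed to 30 °C in cuvettes; assembly followed turbidimetrically; concentrations up to 20 μM.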

HeLa [13] = experiment: Induction of apoptosis in human HeLa cells assessed as increase in Bid protein expression at 1 uM after 24 hrs by Western blotting analysis; format: functional, cell-based
HeLa [14] = experiment: Induction of apoptosis in human HeLa cells assessed as increase in Bax protein expression at 1 to 2.5 uM after 24 to 48 hrs by Western blotting analysis; format: functional, cell-based
HeLa [15] = experiment: Induction of apoptosis in human HeLa cells assessed as increase in Bak protein expression at 1 to 2.5 uM after 24 to 48 hrs by Western blotting analysis; format: functional, cell-based
Tubulin (Homo sapiens) = Tubulin (Homo sapiens) (UniProt P68371+Q9H4B7+P0DPH7+P68366+Q13509+Q71U36+P04350+Q3ZCM7+P07437+P68363+Q9BQE3+Q6PEY2+Q13885+Q9BVA1+Q9BUF5); experiment: Inhibition of tubulin polymerization in human HeLa cells assessed as microtubule disruption at 2.5 to 5 uM after 24 hrs by immunofluorescence microscopy relative to untreated control; format: cell-based
Outline: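 HeLa cells exposed 24 h to 2.5 or 5.0 μM versus untreated; fixed in cold 4% formaldehyde 15 min, stained with anti-β-tubulin monoclonal (1:1000) and Alexa secondary (1:2000), DAPI counterstain; imaged by confocal microscopy at 20×.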

HeLa [16] = experiment: Cell cycle arrest in human HeLa cells assessed as accumulation at G2/M phase after 24 hrs by propidium iodide staining-based flow cytometry; format: functional
Outline: (§2)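 HeLa cells in exponential growth (2.5 × 10^5) treated 24 h at various concentrations; ethanol-fixed (70%, ice-cold), lysed with RNase A/0.1% Triton X-100, PI-stained; DNA content by flow cytometry, phase percentages from DNA histograms.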

HeLa [17] = experiment: Cell cycle arrest in human HeLa cells assessed as reduction in S phase after 24 hrs by propidium iodide staining-based flow cytometry; format: functional; outline: as §2
HeLa [18] = experiment: Induction of apoptosis in human HeLa cells at 0.62 to 5 uM after 24 to 48 hrs by Annexin V/FITC staining-based flow cytometry; format: functional, cell-based
Outline: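 HeLa cells treated 24 or 48 h at indicated concentrations, then stained with annexin-V-FITC plus PI; flow cytometry with 488 nm excitation, 525 and 585 nm emission; live, early/late apoptotic and necrotic populations distinguished; means of three independent experiments.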

HeLa [19] = experiment: Induction of apoptosis in human HeLa cells assessed as caspase activation at 2.5 uM after 48 hrs in presence of pan-caspase inhibitor z-VAD.fmk; format: functional, cell-based
Outline: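 HeLa cells given 2.5 μM compound for 48 h with or without 100 μM z-VAD.fmk pan-caspase inhibitor; viability measured; means ± SEM of three independent experiments, Student's t-test.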

HeLa [20] = experiment: Induction of apoptosis in human HeLa cells assessed as reduction in Bcl-2 protein expression at 1 to 2.5 uM by Western blotting analysis; format: functional, cell-based; details: TDE = time-dependent effect
Outline: (§3)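 HeLa cells treated at indicated concentrations and times; washed in cold PBS, lysed 30 min at 0 °C, cleared at 15 000 × g; 20 μg protein resolved on 7.5–15% gradient SDS-PAGE, blotted to PVDF, primary antibodies 2 h room temperature, peroxidase secondary 60 min, ECL detection; β-actin reprobe for loading.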

HeLa [21] = experiment: Induction of apoptosis in human HeLa cells assessed as caspase-3 activation after 24 to 48 hrs by Western blotting analysis; format: functional, cell-based; outline: as §3
HeLa [22] = experiment: Induction of apoptosis in human HeLa cells assessed as caspase-3 activation at 1 to 2.5 uM by Western blotting analysis; format: functional, cell-based; details: TDE = time-dependent effect; outline: as §3
HeLa [23] = experiment: Induction of apoptosis in human HeLa cells assessed as PARP cleavage after 24 to 48 hrs by Western blotting analysis; format: functional, cell-based; outline: as §3
HeLa [24] = experiment: Induction of apoptosis in human HeLa cells assessed as PARP cleavage at 1 to 2.5 uM by Western blotting analysis; format: functional, cell-based; details: TDE = time-dependent effect; outline: as §3
HeLa [25] = experiment: Induction of apoptosis in human HeLa cells assessed as caspase-9 activation at 1 to 2.5 uM after 24 to 48 hrs by Western blotting analysis; format: functional, cell-based; outline: as §3
HeLa [26] = experiment: Induction of apoptosis in human HeLa cells assessed as caspase-8 activation at 1 to 2.5 uM after 24 to 48 hrs by Western blotting analysis; format: functional, cell-based; outline: as §3
HeLa [27] = experiment: Induction of apoptosis in human HeLa cells assessed as reduction in Bcl-2 protein expression at 1 to 2.5 uM after 48 hrs by Western blotting analysis; format: functional, cell-based; outline: as §3
HeLa [28] = experiment: Induction of apoptosis in human HeLa cells assessed as reduction in Mcl-1 protein expression at 2.5 uM after 48 hrs by Western blotting analysis; format: functional, cell-based; outline: as §3
HeLa [29] = experiment: Induction of DNA damage in human HeLa cells assessed as increase in gammaH2A.X protein expression at 1 to 2.5 uM after 48 hrs by Western blotting analysis; format: functional, cell-based
HeLa [30] = experiment: Induction of apoptosis in human HeLa cells assessed as GSH depletion after 24 hrs by CMFDA staining-based flow cytometry; format: functional, cell-based
Outline: (§4)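 HeLa cells treated 24 h with compound, alone or with 100 μM NAC; harvested and loaded with 5 μM CMFDA, 30 min at 37 °C; intracellular GSH read as CMFDA fluorescence by flow cytometry; means ± SEM.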

HeLa [31] = experiment: Induction of apoptosis in human HeLa cells assessed as GSH depletion at 1 to 2.5 uM after 24 hrs by CMFDA staining-based flow cytometry in presence of N-acetylcysteine; format: functional, cell-based; outline: as §4

**Q.** With `C=C(Br)C(=O)O` as the molecule, how does the IC50 (L1210) read?
**A.** > 120000 nM

**Q.** Which IC50 (HeLa [1]) does the source give for `C=C(Br)C(=O)Nc1cccc(/C=C/C(=O)Nc2ccc(N3CCOCC3)cc2)c1` here?
**A.** 430 nM

**Q.** What about the IC50 (HT-29) of the same molecule?
**A.** 1600 nM

**Q.** And the IC50 (LoVo [2])?
**A.** 510 nM

**Q.** And the IC50 (CCRF-CEM [3])?
**A.** 610 nM

**Q.** What about the IC50 (Jurkat) of the same molecule?
**A.** 40 nM

**Q.** What about the IC50 [4] of the same molecule?
**A.** 57 nM

**Q.** And the IC50 (MCF7)?
**A.** 2600 nM

**Q.** What about the IC50 (PBMC [5]) of the same molecule?
**A.** 4000 nM

**Q.** What about the IC50 (PBMC [6]) of the same molecule?
**A.** 500 nM

**Q.** And the selectivity ratio [7]?
**A.** 10

**Q.** And the selectivity ratio [8]?
**A.** 10

**Q.** What about the IC50 [9] of the same molecule?
**A.** 1050 nM

**Q.** And the IC50 [10]?
**A.** 410 nM

**Q.** And the “Ratio IC50” value (LoVo [11])?
**A.** 2

**Q.** What about the “Ratio IC50” value (CCRF-CEM [12]) of the same molecule?
**A.** 0.7

**Q.** What about the inhibition (Tubulin (Bos taurus)) of the same molecule?
**A.** inactive

**Q.** What about the Activity (HeLa [13]) of the same molecule?
**A.** inactive

**Q.** And the Activity (HeLa [14])?
**A.** inactive

**Q.** What about the Activity (HeLa [15]) of the same molecule?
**A.** inactive

**Q.** And the inhibition (Tubulin (Homo sapiens))?
**A.** inactive

**Q.** What about the Activity (HeLa [16]) of the same molecule?
**A.** Dose-dependent effect

**Q.** What about the Activity (HeLa [17]) of the same molecule?
**A.** Active

**Q.** What about the Activity (HeLa [18]) of the same molecule?
**A.** Active

**Q.** And the Activity (HeLa [19])?
**A.** inactive

**Q.** What about the Activity (HeLa [20]) of the same molecule?
**A.** tde

**Q.** What about the Activity (HeLa [21]) of the same molecule?
**A.** Dose-dependent effect

**Q.** What about the Activity (HeLa [22]) of the same molecule?
**A.** tde

**Q.** And the Activity (HeLa [23])?
**A.** Dose-dependent effect

**Q.** What about the Activity (HeLa [24]) of the same molecule?
**A.** tde

**Q.** And the Activity (HeLa [25])?
**A.** inactive

**Q.** And the Activity (HeLa [26])?
**A.** Active

**Q.** What about the Activity (HeLa [27]) of the same molecule?
**A.** Active

**Q.** What about the Activity (HeLa [28]) of the same molecule?
**A.** Active

**Q.** What about the Activity (HeLa [29]) of the same molecule?
**A.** Active

**Q.** And the Activity (HeLa [30])?
**A.** Dose-dependent effect

**Q.** What about the Activity (HeLa [31]) of the same molecule?
**A.** inactive
